# According to PMC8159881 (ACS nano, 2021):
# Assays:
# [1] = Inward budding
# [2] = Partitioning and budding in phase-separated GUVs; conditions: for inward budding from the Ld phase of phase-separated GUVs: 10 μM Cy-5-labeled peptide, 30 min
# Summary of the method: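 Peptide was applied to the GUVs for 30 min before imaging. Fluorescein at 0.3 μM was added to the external buffer to mark true inward budding, seen as fluorescein-containing intraluminal vesicles.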
# [3] = system: INS-1E cells; test: Glucose-stimulated insulin secretion assay; format: cell-based
# Summary of the method: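 Lentivirally transduced proinsulin-NanoLuc INS-1E cells were plated overnight (37 °C, 5% CO₂), washed, and held 1 h in KRB (HEPES, BSA) with 2.8 mM glucose. They got peptide for 5 min (2 μM; 5 or 10 μM in one set; DMSO mock), then 20 min in KRB with 20 mM glucose, or 2.8 mM as control. Supernatant luciferase read with coelenterazine.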
substance,measurement,setting,value
Cy5-DHVVWSLFNTLFMNPC [AH(56-71)],binding of peptide to GUVs in the absence of cholesterol,[1]; GUVs without cholesterol,not affected
same,inward budding of GUVs without cholesterol containing DOPE,"[1]; GUVs without cholesterol, DOPE 20 mol%",could be rescued
same,inward budding of GUVs without cholesterol,[1]; peptide added to GUVs without cholesterol,failed to induce efficient inward budding
same,inward budding from the Ld phase of phase-separated GUVs,[2],caused inward budding from this domain
FITC-Ahx-DHVVWSLFNTLFMNPC(PAL)CLGF [AH(56-75)],phase partitioning in phase-separated GUVs,[2]; fluorescently-tagged peptide palmitoylated at Cys71,clearly partitioned to the Ld phase and appeared to concentrate at the phase boundary
"lyso-PC [LPC, reference compound]",glucose-stimulated insulin secretion,[3]; cells pretreated with 20 μM LPC,promoted insulin secretion
same,budding of GUV membrane on addition of lipid,[1]; LPC titrated on preformed GUVs containing POPC and cholesterol,outward budding of the GUV membrane in an LPC dose-dependent manner
Cy5-LVWHMFLSDNFTNPV [Scrambled AH(56-71)],inward budding from the Ld phase of phase-separated GUVs,[2],failed to cause inward budding from this phase
Cy5-CVWSLFNTLFM [AH(59-68)],binding to the plasma membrane of INS-1E cells,[3]; cells pretreated with peptide,effectively bound to the plasma membrane
